Measurements: ChEMBL document CHEMBL1146459, “Production of biologically active taxoids by a callus culture of Taxus cuspidata” (2004)

How the values were obtained:
[1] = Reversal of multidrug resistance in human 2780AD cells assessed as [3H]vincristine accumulation at 1 ug/mL after 2 hrs relative to control; assay type: functional, A2780 ADR
Method in brief: (§1)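 Multidrug-resistant human ovarian cancer 2780AD cells were exposed to taxoids at 0.1, 1 or 10 µg/mL. Radiolabelled vincristine accumulated in the cells was measured as dpm/well, using means of triplicate determinations. Results are expressed as % of vincristine accumulated relative to the control experiment. They were also scored on a seven-level index according to the range of relative accumulation.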

[2] = Reversal of multidrug resistance in human 2780AD cells assessed as [3H]vincristine accumulation at 10 ug/mL after 2 hrs relative to control; assay type: functional, A2780 ADR; method in brief: as §1
[3] = Reversal of multidrug resistance in human 2780AD cells assessed as [3H]vincristine accumulation at 0.1 ug/mL after 2 hrs relative to verapamil; assay type: functional, A2780 ADR
[4] = Growth inhibition of human BSY1 cells after 48 hrs by SRB assay; assay type: functional; settings: BSY-1, 48 h
[5] = Growth inhibition of human HBC5 cells after 48 hrs by SRB assay; assay type: functional; settings: HBC5, 48 h
[6] = test system: MCF7; test: Growth inhibition of human MCF7 cells after 48 hrs by SRB assay; assay type: functional; settings: MCF7, 48 h
[7] = test system: SNB-78; test: Growth inhibition of human SNB78 cells after 48 hrs by SRB assay; assay type: functional; settings: SNB-78, 48 h
[8] = test system: HCC 2998; test: Growth inhibition of human HCC2998 cells after 48 hrs by SRB assay; assay type: functional; settings: HCC 2998, 48 h
[9] = test system: KM12; test: Growth inhibition of human KM12 cells after 48 hrs by SRB assay; assay type: functional; settings: KM12, 48 h
[10] = test system: NCI-H23; test: Growth inhibition of human NCI-H23 cells after 48 hrs by SRB assay; assay type: functional; settings: NCI-H23, 48 h
[11] = test system: NCI-H226; test: Growth inhibition of human NCI-H226 cells after 48 hrs by SRB assay; assay type: functional; settings: NCI-H226, 48 h
[12] = test system: NCI-H522; test: Growth inhibition of human NCI-H522 cells after 48 hrs by SRB assay; assay type: functional; settings: NCI-H522, 48 h
[13] = test system: NCI-H460; test: Growth inhibition of human NCI-H460 cells after 48 hrs by SRB assay; assay type: functional; settings: NCI-H460, 48 h
[14] = test system: DMS-114; test: Growth inhibition of human DMS114 cells after 48 hrs by SRB assay; assay type: functional; settings: DMS-114, 48 h
[15] = test system: OVCAR-3; test: Growth inhibition of human OVCAR-3 cells after 48 hrs by SRB assay; assay type: functional; settings: OVCAR-3, 48 h
[16] = test system: OVCAR-4; test: Growth inhibition of human OVCAR4 cells after 48 hrs by SRB assay; assay type: functional; settings: OVCAR-4, 48 h
[17] = test system: OVCAR-8; test: Growth inhibition of human OVCAR8 cells after 48 hrs by SRB assay; assay type: functional; settings: OVCAR-8, 48 h
[18] = test system: SK-OV-3; test: Growth inhibition of human SKOV3 cells after 48 hrs by SRB assay; assay type: functional; settings: SK-OV-3, 48 h
[19] = test system: ACHN; test: Growth inhibition of human ACHN cells after 48 hrs by SRB assay; assay type: functional
[20] = test system: MKN-28; test: Growth inhibition of human MKN28 cells after 48 hrs by SRB assay; assay type: functional; settings: MKN-28, 48 h
[21] = test system: MKN-74; test: Growth inhibition of human MKN74 cells after 48 hrs by SRB assay; assay type: functional; settings: MKN-74, 48 h
[22] = read-out: LC50 (the source's name)
[23] = read-out: pLC50 (the source's name) (converted)

`C=C1[C@@H](OC(C)=O)CC[C@]2(C)[C@@H]1C[C@@H]1C[C@H](OC(C)=O)C(C)=C([C@@H](O)[C@@H]2OC(=O)/C=C/c2ccccc2)C1(C)C` gave an Activity [1] of 399%, an Activity [2] of 648% and an Activity [3] of 139%. For the same compound, the GI50 ([4]; read-out: GI50) was 6.9 µM, the TGI ([4]; read-out: TGI) was 82 µM and the GI50 ([4]; read-out: pGI50 (converted)) was 6.92 µM. The TGI ([4]; read-out: pTGI (converted)) was 87.1 µM, the CC50 [5, 22] was 100 µM and the TGI ([5]; read-out: TGI) was 100 µM. For the same compound, the GI50 ([5]; read-out: pGI50 (converted)) was over 100 µM, the CC50 [5, 23] was 100 µM and the TGI ([5]; read-out: pTGI (converted)) was 100 µM. The GI50 ([6]; read-out: GI50) was 9.3 µM, the CC50 [6, 22] was over 100 µM and the TGI ([6]; read-out: TGI) was 100 µM. For the same compound, the GI50 ([6]; read-out: pGI50 (converted)) was 9.33 µM, the CC50 ([6]; read-out: pLC50 (converted)) was over 100 µM and the TGI ([6]; read-out: pTGI (converted)) was 100 µM. It also gave a GI50 ([7]; read-out: GI50) of 3.2 µM, a TGI ([7]; read-out: TGI) of 100 µM and a GI50 ([7]; read-out: pGI50 (converted)) of 3.16 µM. The TGI ([7]; read-out: pTGI (converted)) was 100 µM, the GI50 ([8]; read-out: GI50) was 26 µM and the CC50 [8, 22] was 100 µM. The TGI ([8]; read-out: TGI) was 100 µM, the GI50 ([8]; read-out: pGI50 (converted)) was 26.3 µM and the CC50 [8, 23] was 100 µM. The TGI ([8]; read-out: pTGI (converted)) was 100 µM, the GI50 ([9]; read-out: GI50) was 6.4 µM and the CC50 [9, 22] was over 100 µM. The TGI ([9]; read-out: TGI) was 100 µM, the GI50 ([9]; read-out: pGI50 (converted)) was 6.46 µM and the CC50 ([9]; read-out: pLC50 (converted)) was over 100 µM. The TGI ([9]; read-out: pTGI (converted)) was 100 µM, the GI50 ([10]; read-out: GI50) was over 100 µM and the CC50 [10, 22] was 100 µM. It also gave a TGI ([10]; read-out: TGI) of 100 µM, a GI50 ([10]; read-out: pGI50 (converted)) of over 100 µM and a CC50 [10, 23] of 100 µM. The TGI ([10]; read-out: pTGI (converted)) was 100 µM, the GI50 ([11]; read-out: GI50) was 21 µM and the CC50 [11, 22] was 100 µM. It also gave a TGI ([11]; read-out: TGI) of 100 µM, a GI50 ([11]; read-out: pGI50 (converted)) of 83.2 µM and a CC50 [11, 23] of 100 µM. It also gave a TGI ([11]; read-out: pTGI (converted)) of 100 µM, a GI50 ([12]; read-out: GI50) of 3.1 µM and a CC50 [12, 22] of 100 µM. The TGI ([12]; read-out: TGI) was 81 µM, the GI50 ([12]; read-out: pGI50 (converted)) was 3.09 µM and the CC50 [12, 23] was 100 µM. It also gave a TGI ([12]; read-out: pTGI (converted)) of 100 µM, a GI50 ([13]; read-out: GI50) of 44 µM and a TGI ([13]; read-out: TGI) of 100 µM. The GI50 ([13]; read-out: pGI50 (converted)) was 41.7 µM, the TGI ([13]; read-out: pTGI (converted)) was 100 µM and the GI50 ([14]; read-out: GI50) was 7.8 µM. The CC50 [14, 22] was 100 µM, the TGI ([14]; read-out: TGI) was 100 µM and the GI50 ([14]; read-out: pGI50 (converted)) was 7.76 µM. It also gave a CC50 [14, 23] of 100 µM, a TGI ([14]; read-out: pTGI (converted)) of 100 µM and a GI50 ([15]; read-out: GI50) of 5 µM. It also gave a CC50 [15, 22] of over 100 µM, a TGI ([15]; read-out: TGI) of 100 µM and a GI50 ([15]; read-out: pGI50 (converted)) of 5.01 µM. For the same compound, the CC50 ([15]; read-out: pLC50 (converted)) was over 100 µM, the TGI ([15]; read-out: pTGI (converted)) was 100 µM and the GI50 ([16]; read-out: GI50) was 22 µM. For the same compound, the CC50 [16, 22] was 100 µM, the TGI ([16]; read-out: TGI) was 100 µM and the GI50 ([16]; read-out: pGI50 (converted)) was 22.4 µM. It also gave a CC50 [16, 23] of 100 µM, a TGI ([16]; read-out: pTGI (converted)) of 100 µM and a GI50 ([17]; read-out: GI50) of over 100 µM. For the same compound, the TGI ([17]; read-out: TGI) was 100 µM, the GI50 ([17]; read-out: pGI50 (converted)) was over 100 µM and the TGI ([17]; read-out: pTGI (converted)) was 100 µM. It also gave a GI50 ([18]; read-out: GI50) of over 100 µM, a CC50 [18, 22] of 100 µM and a TGI ([18]; read-out: TGI) of 100 µM. For the same compound, the GI50 ([18]; read-out: pGI50 (converted)) was over 100 µM, the CC50 [18, 23] was 100 µM and the TGI ([18]; read-out: pTGI (converted)) was 100 µM. It also gave a GI50 ([19]; read-out: GI50) of 87 µM, a CC50 [19, 22] of 100 µM and a TGI ([19]; read-out: TGI) of 100 µM. The GI50 ([19]; read-out: pGI50 (converted)) was 89.1 µM, the CC50 [19, 23] was 100 µM and the TGI ([19]; read-out: pTGI (converted)) was 100 µM. For the same compound, the GI50 ([20]; read-out: GI50) was 12 µM, the CC50 [20, 22] was over 100 µM and the TGI ([20]; read-out: TGI) was 100 µM. It also gave a GI50 ([20]; read-out: pGI50 (converted)) of 11.7 µM, a CC50 ([20]; read-out: pLC50 (converted)) of over 100 µM and a TGI ([20]; read-out: pTGI (converted)) of 100 µM. The GI50 ([21]; read-out: GI50) was 9.5 µM, the CC50 [21, 22] was 100 µM and the TGI ([21]; read-out: TGI) was 100 µM. It also gave a GI50 ([21]; read-out: pGI50 (converted)) of 9.55 µM, a CC50 [21, 23] of 100 µM and a TGI ([21]; read-out: pTGI (converted)) of 100 µM.
